Reference: ChEMBL document CHEMBL2069239, “High DNA affinity of a series of peptide linked diaromatic guanidinium-like derivatives” (J Med Chem, 2012)
Active and inactive are the calls of the source. No cut-off for these calls is given here.

Columns and labels:
Nucleic Acid [1] = test: Binding affinity to (AT)4 DNA by SPR analysis; format: nucleic-acid assay
How it was run: (§1)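 Biosensor analysis against three immobilized DNA hairpin duplexes in degassed MES buffer (10 mM MES, 1 mM EDTA, 92 mM NaCl, 0.0005% v/v P20, pH 6.25) at 25 °C. A ligand concentration series was injected at 20 μL/min for 5 min, then dissociated for 5 min, with NaCl/NaOH regeneration. K was fitted from steady-state RU versus free ligand using a two-site binding equation.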

Nucleic Acid [2] = test: Binding affinity to (GC)4 DNA by SPR analysis; format: nucleic-acid assay; how it was run: as §1
Nucleic Acid [3] = test: Binding affinity to AATT DNA by SPR analysis; format: nucleic-acid assay; how it was run: as §1
Nucleic Acid [4] = test: Binding affinity to poly(dA.dT)2 DNA in phosphate buffer assessed as change in melting temperature by thermal denaturation assay
Nucleic Acid [5] = test: Binding affinity to Salmon sperm DNA in phosphate buffer assessed as change in melting temperature by thermal denaturation assay; format: nucleic-acid assay; conditions: Salmonidae
How it was run: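 UV melting of salmon sperm DNA (150 μM base) with compound (15 μM), giving a compound:base ratio of 0.1, in 10 mM sodium phosphate buffer at pH 7. Absorbance at 260 nm was followed from 20 to 90 °C at 1 °C/min, collecting five points per °C, in a 1 cm quartz cell.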

Nucleic Acid [6] = test: Binding affinity to poly(dA).poly(dT) DNA in MES buffer assessed as change in melting temperature by thermal denaturation assay; format: nucleic-acid assay
Nucleic Acid [7] = test: Binding affinity to poly(dA.dT)2 DNA assessed as large induced CD signal at 0.5 mM by circular dichroism study; format: nucleic-acid assay
Nucleic Acid [8] = test: Binding affinity to DNA assessed as large induced CD signal at 0.5 mM by circular dichroism study; format: nucleic-acid assay
Nucleic Acid [9] = test: Binding affinity to poly(dA.dT)2 DNA in phosphate buffer by ITC analysis; format: nucleic-acid assay
How it was run: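 Calorimetric titration at 25 °C of 2.48 mM compound in 10 mM phosphate buffer into poly(dA·dT)2 in the cell (2 mM). There were 29 injections, spaced 300 s apart. Heat per injection was obtained by integrating the power peak area over time.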

Compound | K (Nucleic Acid [1]) [×10⁵ /M] | K (Nucleic Acid [2]) [×10⁵ /M] | K (Nucleic Acid [3]) [×10⁵ /M] | Activity (Nucleic Acid [4]) | ΔTm (Nucleic Acid [5]) [°C] | Activity (Nucleic Acid [6]) | ΔTm (Nucleic Acid [4]) [°C] | Activity (Nucleic Acid [7]) | Activity (Nucleic Acid [8]) | K (Nucleic Acid [9]) [×10⁵ /M]
N=C(N)Nc1ccc(NC(=O)c2ccc(NC(=N)N)cc2)cc1 | 18 | < 1 | 71 |  | 11 |  | 20 | Active | Active | 
N=C(N)Nc1ccc(C(=O)c2ccc(N=C3NCCN3)cc2)cc1 |  |  | 2.7 |  |  |  |  |  |  | 
O=C(Nc1ccc(NC2=NCCN2)cc1)c1ccc(NC2=NCCN2)cc1 | 47.7 | < 1 | 93.7 |  | 12.5 |  | 29 | Active | Active | 4.9
N=C(N)Nc1ccc(Nc2ccc(N=C3NCCN3)cc2)cc1 |  | < 1 | 6.4 |  |  |  |  |  |  | 

The remaining lines, values ahead:

K (Nucleic Acid [1]) [×10⁵ /M] | K (Nucleic Acid [2]) [×10⁵ /M] | K (Nucleic Acid [3]) [×10⁵ /M] | Activity (Nucleic Acid [4]) | ΔTm (Nucleic Acid [5]) [°C] | Activity (Nucleic Acid [6]) | ΔTm (Nucleic Acid [4]) [°C] | Activity (Nucleic Acid [7]) | Activity (Nucleic Acid [8]) | K (Nucleic Acid [9]) [×10⁵ /M] | Compound
12.2 | 6.5 | 5.7 |  |  |  |  |  |  |  | Nc1ccc2cc3ccc(N)cc3nc2c1
 |  |  | inactive | 2 | inactive |  |  |  |  | Nc1ccc(C(=O)Nc2ccc(NC3=NCCN3)cc2)cc1
 |  |  | inactive | 1 | inactive |  |  |  |  | N=C(N)Nc1ccc(NC(=O)c2ccc(N)cc2)cc1
 |  |  |  | 10 |  | 26.1 | Active | Active | 1.54 | N=C(N)Nc1ccc(NC(=O)c2ccc(NC3=NCCN3)cc2)cc1
